From ChEMBL document CHEMBL4308900, “Synthesis and identification of 2,4-bisanilinopyrimidines bearing 2,2,6,6-tetramethylpiperidine-N-oxyl as potential Aurora A inhibitors” (Bioorg Med Chem, 2019) come the findings set out here.

Calls of active or inactive are those of the source. The calls are words filed in the database; no cut-off is given here.

Experiment [1] deals with HeLa. In words: Induction of apoptosis in human HeLa cells assessed as late apoptotic cells at 5 uM after 12 hrs by Annexin V-FITC/propidium iodide staining-based flow cytometric analysis (reference value: 2.32%). It counts as functional. (In general: In flow cytometry, cells or beads pass a laser one at a time.)
The subject of experiment [2] is HeLa. Nature of the experiment: Cell cycle arrest in human HeLa cells assessed as accumulation at G1 phase at 1 uM after 12 hrs by propidium iodide staining-based flow cytometric analysis (reference value: 70.68%). It counts as functional. The procedure, abridged: (§1)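 HeLa cells exposed 12 h to 1 or 5 μM compound diluted from DMSO (DMSO control), fixed, stained with propidium iodide; DNA content measured by flow cytometry and G1, S, G2/M fractions calculated from the DNA histogram.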

Experiment [3] relates to HeLa. Nature of the experiment: Cell cycle arrest in human HeLa cells assessed as accumulation at S phase at 5 uM after 12 hrs by propidium iodide staining-based flow cytometric analysis (reference value: 5.74%). It counts as functional. The procedure, abridged: as §1
Experiment [4] has as its target T1, Aurora kinase B (Homo sapiens, UniProt Q96GD4). In words: Inhibition of Aurora B phosphorylation at Thr232 residue in human HeLa cells at <10 nM after 12 hrs by ELISA. It counts as cell-based. In a few lines:
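HeLa cells grown 12 h in 6-well dishes with compound diluted from DMSO at several concentrations; whole-cell lysate captured on anti-Aurora A or B antibody-coated wells, HRP-labelled detection, TMB substrate, stopped with sulphuric acid, absorbance at 450 nm.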

For experiment [5], the system named is HeLa. In words: Cell cycle arrest in human HeLa cells assessed as accumulation at G2/M phase after 12 hrs by propidium iodide staining-based flow cytometric analysis. It counts as functional. In a few lines:
as §1

In experiment [6] the test system is HeLa. In words: Induction of apoptosis in human HeLa cells assessed as late apoptotic cells at 1 uM after 12 hrs by Annexin V-FITC/propidium iodide staining-based flow cytometric analysis (reference value: 2.32%). Type of experiment: functional.
The subject of experiment [7] is HeLa. In words: Cell cycle arrest in human HeLa cells assessed as accumulation at S phase at 1 uM after 12 hrs by propidium iodide staining-based flow cytometric analysis (reference value: 5.74%). It counts as functional. The procedure, abridged: as §1
Experiment [8] has as its system HeLa. In words: Induction of apoptosis in human HeLa cells assessed as upregulation of caspase-3 protein expression up to 5 uM after 12 hrs by Western blot analysis. It counts as functional, cell-based. In a few lines:
(§2)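 HeLa cells treated 12 h (0.1, 1, 5 μM for apoptosis proteins); lysed in Tris pH 7.5/NP-40/SDS buffer with protease inhibitors, equal protein on 10% SDS-PAGE, PVDF, 5% BSA block, primary antibodies overnight at 4 °C, β-actin loading control; mean ± SD.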
(Immunoblotting shows a protein as a band on a membrane.)

Experiment [9] has as its system HeLa. In words: Cell cycle arrest in human HeLa cells assessed as accumulation at G2/M phase at 5 uM after 12 hrs by propidium iodide staining-based flow cytometric analysis (reference value: 23.57%). It counts as functional. The procedure, abridged:
as §1

Experiment [10] concerns HeLa. In words: Induction of apoptosis in human HeLa cells assessed as upregulation of Bad protein expression up to 5 uM after 12 hrs by Western blot analysis. It counts as functional, cell-based. The procedure, abridged: as §2
Experiment [11] concerns HeLa. In words: Cell cycle arrest in human HeLa cells assessed as accumulation at G1 phase at 5 uM after 12 hrs by propidium iodide staining-based flow cytometric analysis (reference value: 70.68%). It counts as functional. The procedure, abridged:
as §1

For experiment [12], the system named is HeLa. In words: Induction of apoptosis in human HeLa cells assessed as upregulation of Bax protein expression up to 5 uM after 12 hrs by Western blot analysis. It counts as functional, cell-based. In a few lines: as §2
For experiment [13], the target named is T1, Aurora kinase B. Nature of the experiment: Inhibition of Aurora B phosphorylation at Thr232 residue in human HeLa cells after 12 hrs by Western blot analysis. Type of experiment: cell-based. In a few lines: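 HeLa cells given 0, 1.25, 2.5 or 5.0 μM for 12 h; lysates in buffer with phosphatase and protease inhibitors, 10% SDS-PAGE western blot probed for phospho-Aurora A Thr288, phospho-Aurora B Thr232 and total Aurora A/B, β-actin loading control; band levels as mean ± SD versus control.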

Experiment [14] deals with T1, Aurora kinase B. Nature of the experiment: Inhibition of Aurora B (unknown origin) using kemptide acetate salt as substrate after 30 mins by kinase-Glo luminescence method. For orientation: Kinase-Glo measures the ATP left after a reaction by luminescence.
The test system of experiment [15] is HeLa. In words: Disruption of spindle formation in human HeLa cells assessed as formation of abnormal mitotic spindles at 0.1 to 1 uM after 24 hrs by DAPI staining based immunofluorescence microscopic analysis. Type of experiment: functional, cell-based. The procedure, abridged:
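HeLa cells on coverslips treated 24 h (0.1 or 1 μM; DMSO control); fixed in 4% paraformaldehyde, permeabilised in 0.1% Triton X-100 with 2% BSA, anti-α-tubulin overnight at 4 °C, FITC secondary 2 h room temperature, DAPI for DNA; confocal imaging.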

Experiment [16] has as its system HeLa. In words: Induction of apoptosis in human HeLa cells assessed as viable cells at 0.1 uM after 12 hrs by Annexin V-FITC/propidium iodide staining-based flow cytometric analysis (reference value: 91.02%). As to conditions: read-out: Activity. Type of experiment: functional.
Experiment [17] relates to HeLa. In words: Cell cycle arrest in human HeLa cells assessed as decrease in cdc2 protein expression up to 5 uM after 12 hrs by Western blot analysis. It counts as functional, cell-based. The procedure, abridged: as §2

T1 sequence (Q96GD4 whole entry): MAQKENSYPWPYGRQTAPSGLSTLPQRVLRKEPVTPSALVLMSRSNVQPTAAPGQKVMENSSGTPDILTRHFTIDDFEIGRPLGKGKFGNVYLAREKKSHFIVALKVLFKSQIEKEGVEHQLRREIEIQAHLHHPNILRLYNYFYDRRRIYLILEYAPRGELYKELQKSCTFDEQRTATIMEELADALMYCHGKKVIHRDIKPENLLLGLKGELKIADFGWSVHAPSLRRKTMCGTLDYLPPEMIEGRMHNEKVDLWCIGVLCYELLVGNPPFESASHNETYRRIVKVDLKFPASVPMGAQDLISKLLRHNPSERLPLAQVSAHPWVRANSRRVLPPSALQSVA

As a reminder, the IC50 is the concentration at which inhibition is half-maximal. `CC1(C)CC(NC(=O)c2ccc(Nc3ncc(F)c(Nc4ccc(C(=O)Nc5ccccc5Cl)cc4)n3)cc2)CC(C)(C)N1[O]`: the Activity in the experiment on HeLa [1] is 16.66%; with HeLa [2], 48%; with HeLa [3], 0%; in the experiment with HeLa [5] it was “Dose-dependent effect”; with HeLa [6], 8.06%; in the experiment on HeLa [7] it was 11.33%. For the same compound, the Activity with HeLa [9] worked out at 60.33%; in the experiment with HeLa [11], 39.67%. Also, on Aurora kinase B [4], the inhibition result is “inactive”. In addition, the result in the experiment with HeLa [8], in the experiment with HeLa [10], in the experiment on HeLa [12], in the experiment on HeLa [15] and in the experiment with HeLa [17] was Active. On Aurora kinase B [13], the inhibition result was “Dose-dependent effect”. The IC50 at Aurora kinase B [14] came to 2.55 nM. In the experiment on HeLa [16], the viability at 0.1 µM was 90.3%.
